The term Ki denotes the equilibrium dissociation constant of an inhibitor or competing ligand from its target. Higher therefore signals weaker binding. One may read the inhibition as the drop in the measured response relative to a control, in per cent. High values mean a strong effect, low ones a weak effect.

The source of these data is ChEMBL document CHEMBL1147988, “Synthesis of bridged piperazines with sigma receptor affinity” (Eur J Med Chem, 2007).

For experiment [1], the target named is Sigma non-opioid intracellular receptor 1 (Cavia porcellus, UniProt Q60492). Description: Displacement of [3H](+)-pentazocine from sigma 1 receptor in guinea pig brain membrane. In kind it is cell membranes.
For another experiment, the species on record is Cavia porcellus. Description: Displacement of [3H]MK-801 from NMDA receptor in guinea pig brain membrane at 10 uM. The format is cell membranes. The method in brief:
(§1)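 Single-point screen: percent inhibition of radioligand binding to guinea pig brain membranes with test compound at 10 µM.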

Experiment [2] addresses Kappa-type opioid receptor (Cavia porcellus, UniProt P41144). Description: Displacement of [3H]U-69593 from kappa opioid receptor in guinea pig brain membrane. In kind it is cell membranes. In general terms: Loss of bound radioactivity is the signal in a displacement assay; it reports binding, not function.
In experiment [3] the target is Mu-type opioid receptor (Cavia porcellus) (UniProt P97266). Description: Displacement of [3H]DAMGO from mu opioid receptor in guinea pig brain membrane at 10 uM. The format is cell membranes. The method in brief: as §1
The target in a further experiment is Sigma 2 receptor. Description: Displacement of [3H]ditolylguanidine from sigma 2 receptor in Sprague-Dawley rat liver membrane. The format is cell membranes.
Experiment [4] deals with Kappa-type opioid receptor (Cavia porcellus) (UniProt P41144). Description: Displacement of [3H]U-69593 from kappa opioid receptor in guinea pig brain membrane at 10 uM. In kind it is cell membranes. The method in brief: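 Single-concentration test reported as percent inhibition of [3H]-U-69593 binding to guinea pig brain membranes. All experiments run in triplicate. Glass fibre filters presoaked 2 h at 4 °C in 0.5% polyethylenimine, then harvested by filtration. Bound radioactivity counted by liquid scintillation at 66% counting efficiency.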

Experiment [5] is described as follows: Displacement of [3H]MK-801 from NMDA receptor in guinea pig brain membrane. The format is cell membranes, Cavia porcellus.
Another experiment concerns the target Mu-type opioid receptor (Cavia porcellus, UniProt P97266). Description: Displacement of [3H]DAMGO from mu opioid receptor in guinea pig brain membrane. The format is cell membranes.
Experiment [6] deals with Sigma non-opioid intracellular receptor 1 (Cavia porcellus) (UniProt Q60492). Description: Selectivity for guinea pig sigma 1 receptor over rat sigma 2 receptor.
Chain of Sigma non-opioid intracellular receptor 1 (Cavia porcellus) (Q60492 whole entry): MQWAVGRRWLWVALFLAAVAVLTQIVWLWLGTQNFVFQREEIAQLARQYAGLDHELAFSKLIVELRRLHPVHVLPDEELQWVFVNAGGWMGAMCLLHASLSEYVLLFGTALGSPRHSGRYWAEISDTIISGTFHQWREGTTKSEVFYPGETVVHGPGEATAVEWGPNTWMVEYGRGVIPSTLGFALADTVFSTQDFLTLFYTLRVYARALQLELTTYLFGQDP

Chain of Sigma non-opioid intracellular receptor 1 (Q60492 whole entry): as above
Chain of Kappa-type opioid receptor (P41144 whole entry): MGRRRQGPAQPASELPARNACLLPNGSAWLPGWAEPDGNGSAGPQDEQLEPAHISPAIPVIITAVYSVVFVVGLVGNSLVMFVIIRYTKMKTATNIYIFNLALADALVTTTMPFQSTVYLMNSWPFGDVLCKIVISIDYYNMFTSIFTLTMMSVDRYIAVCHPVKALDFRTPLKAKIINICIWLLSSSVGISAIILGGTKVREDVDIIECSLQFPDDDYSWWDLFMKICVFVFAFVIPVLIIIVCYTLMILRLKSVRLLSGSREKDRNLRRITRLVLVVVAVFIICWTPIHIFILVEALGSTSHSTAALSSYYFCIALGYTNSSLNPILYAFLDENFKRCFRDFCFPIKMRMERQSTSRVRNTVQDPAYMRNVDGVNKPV
Chain of Mu-type opioid receptor (Cavia porcellus) (P97266 whole entry): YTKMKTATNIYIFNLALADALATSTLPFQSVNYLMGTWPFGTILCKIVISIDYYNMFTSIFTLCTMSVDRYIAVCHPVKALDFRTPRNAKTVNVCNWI
Chain of Mu-type opioid receptor (P97266 whole entry): as above
Chain of Kappa-type opioid receptor (Cavia porcellus) (P41144 whole entry): as the sequence (P41144 whole entry) above

With `COC1CCC2CN(CCc3ccccc3)C1CN2Cc1ccccc1` (centres undefined), the Ki in experiment [1] is 0.076 µM; in experiment [2], 5.02 µM; at Sigma 2 receptor, 0.297 µM. In addition, the inhibition in the experiment filed under Cavia porcellus came out at 50.5%; in experiment [3], 68.6%.

Consider `CN1CC2CCC(O)C1CN2Cc1ccccc1` (single isomer, unassigned; form 2) [listing 1 of 2 here], for which the inhibition in the experiment filed under Cavia porcellus is 21%; in experiment [4] it was 12.6%; in experiment [3], 8.5%.

In the case of `CO[C@@H]1CC[C@H]2CN(C)[C@@H]1CN2Cc1ccccc1`, the values for the Ki (in experiment [1]; in experiment [2]; on Sigma 2 receptor) were 1.35 µM, 3.59 µM and 0.327 µM, respectively. The inhibition in the experiment filed under Cavia porcellus was determined as 8.7%; in experiment [3] it was 21.5%.

Turning to `CN1CC2CCC(O)C1CN2Cc1ccccc1` (single isomer, unassigned; form 1) [listing 1 of 2 here], the values for the Ki (in experiment [1]; at Sigma 2 receptor) were 4.97 µM and 2.89 µM, respectively.

Turning to `c1ccc(CCN2CC3CCC(OCc4ccccc4)C2CN3Cc2ccccc2)cc1` (centres undefined), the Ki in experiment [1] came to 0.175 µM; in [2], 2.23 µM; on Sigma 2 receptor it was 0.628 µM. Also, the inhibition came to 16.4% in the experiment filed under Cavia porcellus and 34.8% in experiment [3].

For `CN1CC2CCC(O)C1CN2Cc1ccccc1` (single isomer, unassigned; form 2) [listing 2 of 2 here], the Ki is 2.4 µM in [1] and 4.18 µM at Sigma 2 receptor.

For `CN1C[C@@H]2CC[C@@H](OCc3ccccc3)[C@H]1CN2Cc1ccccc1`, the figures for the Ki (in [1]; in experiment [2]; at Sigma 2 receptor) were 0.0162 µM, 0.585 µM and 0.0304 µM, respectively. Further, the results for the inhibition (in the experiment filed under Cavia porcellus; in experiment [3]) were 0% and 70.4%, respectively.

`CCCCN1CC2CCC(O)C1CN2Cc1ccccc1` (centres undefined): the Ki in experiment [1] stood at 0.0234 µM; in experiment [2], 1.6 µM; at Sigma 2 receptor, 0.447 µM. Also, the inhibition in the experiment listed under Cavia porcellus worked out at 52.3%; in experiment [3], 37.9%.

For the molecule `c1ccc(C2(N3CCCCC3)CCCCC2)cc1` [PHENCYCLIDINE], affinity in experiment [5] was put at a Ki of 0.028 µM.

For the molecule `O[C@@H]1CCC2CN(CCc3ccccc3)C1CN2Cc1ccccc1` (some centres undefined), the Ki in experiment [1] is 0.0333 µM; at Mu-type opioid receptor, 4.96 µM; in [2] it was 2.46 µM; on Sigma 2 receptor, 0.343 µM. This molecule also registered an inhibition in the experiment listed under Cavia porcellus of 21.9%.

As to `COC1(OC)CC[C@H]2CN(C)[C@@H]1CN2Cc1ccccc1`, the values for the Ki (in [1]; in experiment [2]; on Sigma 2 receptor) were 3.5 µM, > 10 µM and 1.83 µM, respectively. The values for the inhibition (in the experiment filed under Cavia porcellus; in experiment [3]) were 44.3% and 27.6%, respectively.

As for `CCCCN1CC2CCC(OCc3ccccc3)C1CN2Cc1ccccc1` (centres undefined), the Selectivity ratio in [6] amounted to 21. The Ki in [1] stood at 0.0395 µM; at Mu-type opioid receptor it was 3.32 µM; in experiment [2], 1.11 µM; on Sigma 2 receptor, 0.82 µM. This molecule also came in with an inhibition in the experiment listed under Cavia porcellus of 21.5%.

As to `CCCCN1CC2CCC(OC)C1CN2Cc1ccccc1` (centres undefined), the Selectivity ratio in experiment [6] stood at 16. In addition, the values for the Ki (in experiment [1]; in experiment [2]; at Sigma 2 receptor) were 0.0132 µM, 0.157 µM and 0.219 µM, respectively. For the same molecule, the values for the inhibition (in the experiment filed under Cavia porcellus; in experiment [3]) were 55.5% and 37.4%, respectively.

Regarding `OC1CCC2CN(CCc3ccccc3)C1CN2Cc1ccccc1` (single isomer, unassigned), the Ki in experiment [1] came to 0.0295 µM; on Mu-type opioid receptor, 4.05 µM; in [2] it was 1.29 µM; on Sigma 2 receptor, 0.588 µM. Also, the inhibition in the experiment listed under Cavia porcellus was 20.6%.

For `CN[C@]1(c2ccccc2Cl)CCCCC1=O` [ESKETAMINE], the Ki in experiment [5] was found to be 0.108 µM.

On to `CN1CC2CCC(O)C1CN2Cc1ccccc1` (single isomer, unassigned; form 1) [listing 2 of 2 here], for which the inhibition in the experiment listed under Cavia porcellus is 13.7%; in [4] it was 13.2%; in experiment [3] it was 4.7%.
